From ChEMBL document CHEMBL1134284, “The biological effects of structural variation at the meta position of the aromatic rings and at the end of the alkenyl chain in the alkenyldiarylmethane series of non-nucleoside reverse transcriptase inhibitors” (J Med Chem, 2001)

Tests used:
[1] = tested on: CCRF-CEM; test: Antiviral activity against site directed wild-type enzyme isolate HIV-1 NL4-3WT in CEM cells; type: functional, cell-based; settings: Homo sapiens
Outline: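 Wild-type NL4-3 in CEM-SS cells, measured both by MTS cytoprotection 6 days after infection and by p24 ELISA. The IC50 is the mean of the two methods' values.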

[2] = (§1) Antiviral activity against subtype isolate G strain in PBLs (peripheral blood lymphocytes); type: cell-based; settings: human, read-out: TC50 (the source's name)
Outline: (§2)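 PBMC from hepatitis- and HIV-seronegative donors isolated by Ficoll-Hypaque gradient and stimulated 3 days with phytohemagglutinin/IL-2 before infection. Medium RPMI 1640 with 10% FBS, 2 mM glutamine, penicillin/streptomycin. Replication read as supernatant reverse transcriptase activity. […] Run in triplicate, SD within triplicate under 10%; AZT positive control.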

[3] = tested on: CCRF-CEM; test: Antiviral activity against site directed 4X AZT resistant isolate HIV-1 in CEM cells; type: functional, cell-based, Homo sapiens; settings: ccrf-cem
[4] = (§3) Antiviral activity against WEJO virus strain in PBLs (peripheral blood lymphocytes); type: functional, cell-based; settings: Homo sapiens
Outline: (§4)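 PBMCs isolated from hepatitis- and HIV-seronegative donors by Ficoll-Hypaque gradient and stimulated 3 days with phytohemagglutinin/IL-2. Infected with pediatric low-passage clinical isolates or NIAID subtype isolates, in RPMI 1640 with 10% FBS, 2 mM glutamine, penicillin/streptomycin. Replication read as supernatant reverse transcriptase activity. […] Run in triplicate, with AZT as positive control.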

[5] = tested on: CCRF-CEM; test: Antiviral activity against site directed resistant isolates in HIV-1 A98G CEM cells; type: functional, cell-based, Homo sapiens
Outline: (§5)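 CEM-SS cells infected with low-cytopathicity site-directed RT-mutant NL4-3 clones (A98G, L74V, 4XAZT = D67N/K70R/T215Y/K219Q, 4XAZT/L100I). Replication was quantified by p24 ELISA rather than cytoprotection. […] Triplicate, variation of mean about 10%.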

[6] = as §3; type: ADME, cell-based; settings: human, read-out: TC50 (the source's name); outline: as §2
[7] = (§6) Antiviral activity against multi drug resistant MDR 769 strain in PBLs (peripheral blood lymphocytes); type: ADME, cell-based; settings: human, read-out: TC50 (the source's name); outline: as §2
[8] = (§7) Antiviral activity against subtype isolate B strain in PBLs (peripheral blood lymphocytes); type: ADME, cell-based; settings: human, read-out: TC50 (the source's name); outline: as §2
[9] = (§8) Antiviral activity against SLKA virus strain in PBLs (peripheral blood lymphocytes); type: ADME, cell-based; settings: human, read-out: TC50 (the source's name); outline: as §2
[10] = (§9) Antiviral activity against ROJO virus strain in PBLs (peripheral blood lymphocytes); type: ADME, cell-based; settings: human, read-out: TC50 (the source's name); outline: as §2
[11] = tested on: CCRF-CEM; test: Antiviral activity against site directed resistant isolate HIV-1 L100I in CEM cells; type: functional, cell-based, Homo sapiens
Outline: (§10)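 CEM-SS cells in RPMI 1640 with 10% heat-inactivated FBS were infected with NL4-3 molecular clones carrying site-directed RT mutations. Cytoprotection from virus-induced syncytial killing was read by MTS/phenazine ethosulfate reduction (A490) 6 days after infection. […] Triplicate, variation of mean about 10%.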

[12] = (§11) Antiviral activity against subtype isolate F strain in PBLs (peripheral blood lymphocytes); type: cell-based; settings: human, read-out: TC50 (the source's name); outline: as §2
[13] = as §1; type: functional, cell-based; settings: Homo sapiens; outline: as §4
[14] = as §8; type: functional, cell-based; settings: Homo sapiens; outline: as §4
[15] = (§12) Antiviral activity against Ba-L monocyte tropic isolate strain in monocyte; type: ADME; settings: human, monocytes; read-out: TC50 (the source's name)
Outline: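 Monocytes isolated from hepatitis- and HIV-seronegative donors by Ficoll-Hypaque gradient, cultured 6 days, then infected. Medium RPMI 1640 with 10% FBS, 2 mM glutamine, penicillin/streptomycin. Virus replication measured by p24 antigen ELISA 6 days postinfection. […] Run in triplicate, SD within triplicate under 10%; AZT positive control.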

[16] = tested on: CCRF-CEM; test: Antiviral activity against site directed resistant isolate HIV-1 K103N in CEM cells; type: functional, cell-based, Homo sapiens; outline: as §10
[17] = tested on: CCRF-CEM; test: Antiviral activity against site directed resistant isolate HIV-1 Y188C in CEM cells; type: functional, cell-based, Homo sapiens; outline: as §10
[18] = (§13) Antiviral activity against subtype isolate A strain in PBLs (peripheral blood lymphocytes); type: functional, cell-based; settings: Homo sapiens; outline: as §4
[19] = (§14) Antiviral activity against TEKI virus strain in PBLs (peripheral blood lymphocytes); type: functional, cell-based; settings: Homo sapiens; outline: as §4
[20] = (§15) Antiviral activity against subtype isolate E strain in PBLs (peripheral blood lymphocytes); type: ADME, cell-based; settings: human, read-out: TC50 (the source's name); outline: as §2
[21] = as §7; type: functional, cell-based; settings: Homo sapiens; outline: as §4
[22] = as §13; type: ADME, cell-based; settings: human, read-out: TC50 (the source's name); outline: as §2
[23] = as §12; type: functional; settings: Homo sapiens
Outline: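 Monocytes isolated from hepatitis- and HIV-seronegative donors by Ficoll-Hypaque gradient, cultured 6 days into macrophages, then infected with Ba-L. Medium RPMI 1640 with 10% FBS, 2 mM glutamine, penicillin/streptomycin. Replication read as p24 antigen by ELISA 6 days postinfection. […] Run in triplicate, with AZT as positive control.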

[24] = tested on: CCRF-CEM; test: Antiviral activity against site directed resistant isolate HIV-1 V179D in CEM cells; type: functional, cell-based, Homo sapiens; outline: as §10
[25] = as §6; type: functional, cell-based; settings: Homo sapiens; outline: as §2
[26] = (§16) Antiviral activity against subtype isolate D strain in PBLs (peripheral blood lymphocytes); type: functional, cell-based; settings: Homo sapiens; outline: as §4
[27] = as §16; type: ADME, cell-based; settings: human, read-out: TC50 (the source's name); outline: as §2
[28] = (§17) Antiviral activity against subtype isolate O strain in PBLs (peripheral blood lymphocytes); type: functional, cell-based; settings: Homo sapiens; outline: as §4
[29] = as §17; type: ADME, cell-based; settings: human, read-out: TC50 (the source's name); outline: as §2
[30] = tested on: CCRF-CEM; test: Antiviral activity against site directed resistant isolate HIV-1 Y181C in CEM cells; type: functional, cell-based, Homo sapiens; outline: as §10
[31] = as §11; type: functional, cell-based; settings: Homo sapiens; outline: as §4
[32] = as §14; type: ADME, cell-based; settings: human, read-out: TC50 (the source's name); outline: as §2
[33] = Antiviral activity against subtype isolate C strain in PBLs (peripheral blood lymphocytes); type: ADME, cell-based; settings: human, read-out: TC50 (the source's name); outline: as §2
[34] = tested on: CCRF-CEM; test: Antiviral activity against site directed resistant isolate HIV-1 L74V in CEM cells; type: functional, cell-based, Homo sapiens; outline: as §5
[35] = as §15; type: functional, cell-based; settings: Homo sapiens; outline: as §4
[36] = cells; settings: Homo sapiens
[37] = tested on: CCRF-CEM; test: Antiviral activity against site directed 4X AZT resistant isolate HIV-1 L100I in CEM cells; type: functional, cell-based, Homo sapiens; outline: as §5
[38] = tested on: CCRF-CEM; test: Antiviral activity against site directed resistant isolate HIV-1 V106A in CEM cells; type: functional, cell-based, Homo sapiens; outline: as §10
[39] = as §9; type: functional, cell-based; settings: Homo sapiens; outline: as §4
[40] = tested on: CCRF-CEM; test: Antiviral activity against site directed resistant isolate HIV-1 K101E in CEM cells; type: functional, cell-based, Homo sapiens

SMILES: Cc1cn([C@H]2C[C@H](N=[N+]=[N-])[C@@H](CO)O2)c(=O)[nH]c1=O [ZIDOVUDINE]
- IC50 [1]: 17 nM
- CC50 [2]: > 170000 nM
- IC50 [3]: 82 nM
- IC50 [4]: 1 nM
- IC50 [5]: 8 nM
- CC50 [6]: > 190000 nM
- CC50 [7]: > 172000 nM
- CC50 [8]: > 200000 nM
- CC50 [9]: > 190000 nM
- CC50 [10]: > 190000 nM
- IC50 [11]: 6 nM
- CC50 [12]: > 200000 nM
- IC50 [13]: 2 nM
- IC50 [14]: 1 nM
- CC50 [15]: > 200000 nM
- IC50 [16]: 7 nM
- IC50 [17]: 87 nM
- IC50 [18]: 1 nM
- IC50 [19]: 2 nM
- CC50 [20]: > 170000 nM
- IC50 [21]: 9 nM
- CC50 [22]: > 180000 nM
- IC50 [23]: 2 nM
- IC50 [24]: 20 nM
- IC50 [25]: 25 nM
- IC50 [26]: 7 nM
- CC50 [27]: > 200000 nM
- IC50 [28]: 1 nM
- CC50 [29]: > 170000 nM
- IC50 [30]: 80 nM
- IC50 [31]: 2 nM
- CC50 [32]: > 190000 nM
- CC50 [33]: > 200000 nM
- IC50 [34]: 40 nM
- IC50 [35]: 2 nM
- IC50 [36]: 4 nM
- IC50 [37]: 870 nM
- IC50 [38]: 14 nM
- IC50 [39]: 1 nM
- IC50 [40]: 46 nM
